# Source: ChEMBL document CHEMBL4837203, “Innovative C2-symmetric testosterone and androstenedione dimers: Design, synthesis, biological evaluation on prostate cancer cell lines and binding study to recombinant CYP3A4” (Eur J Med Chem, 2021)
# Columns and labels:
# PC-3 = assay: Antiproliferative activity against androgen-insensitive human PC-3 cells assessed as inhibition of cell growth incubated for 48 hrs by MTT assay; format: functional, cell-based; settings: PC-3, 48 h
# Method in brief: (§1)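 MTT assay. Cells were seeded at 8 × 10^3/well and left overnight, then grown 48 h in fresh medium with a range of compound concentrations. They were stained with 0.5 mg/mL MTT for 3 h, solubilised in 10% Triton X-100 in acidic isopropanol (0.1 N HCl), and read at 590 nm. Growth inhibition was calculated against control plates fixed on the treatment day. LNCaP and PC3 were kept in RPMI with 10% calf serum. Three replicate wells per condition, three independent repeats.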
# LNCaP [1] = assay: Antiproliferative activity against androgen-sensitive human LNCaP cells assessed as inhibition of cell growth incubated for 48 hrs by MTT assay; format: functional, cell-based; method in brief: as §1
# DU-145 = assay: Antiproliferative activity against androgen-insensitive human DU-145 cells assessed as inhibition of cell growth incubated for 48 hrs by MTT assay; format: functional, cell-based; settings: DU-145, 48 h
# LNCaP [2] = assay: Antiproliferative activity against androgen-sensitive human LNCaP cells assessed as inhibition of DHT-induced cell growth at 0.25 uM incubated for 48 hrs by MTT assay relative to non-stimulation; format: functional; design: scale not given: the % may be the effect or the level left
# Method in brief: (§2)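 LNCaP cells were seeded at 8 × 10^3/well in medium with 10% FBS and grown 48 h. They were then exposed for 48 h to 0.1 nM testosterone or DHT, alone or with compound at 0.125, 0.25, 0.5 or 1 μM. Vehicle control was 0.1% DMSO. Read-out was MTT for 3 h at 37 °C, then OD 590 nm, given as fold proliferation versus vehicle. Triplicate wells, three independent repeats; SEM, n = 3.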
# LNCaP [3] = assay: Antiproliferative activity against androgen-sensitive human LNCaP cells assessed as inhibition of DHT-induced cell growth at 0.125 uM incubated for 48 hrs by MTT assay relative to non-stimulation; format: functional; design: scale not given: the % may be the effect or the level left
# Method in brief: (§3)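 LNCaP cells seeded at 8 × 10^3/well in RPMI with 10% FBS and grown 48 h. Then treated with 0.1 nM DHT alone or with test agent at 0.125, 0.25, 0.5 or 1 μM for 48 h. Control was 0.1% DMSO. MTT for 3 h at 37 °C, OD read at 590 nm. Growth expressed as fold of DMSO control. Triplicate wells, three independent repeats.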
# LNCaP [4] = assay: Antiproliferative activity against androgen-sensitive human LNCaP cells assessed as inhibition of testosterone-induced cell growth at 0.5 uM incubated for 48 hrs by MTT assay relative to non-stimulation; format: functional; design: scale not given: the % may be the effect or the level left
# Method in brief: (§4)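 Androgen-stimulated proliferation in LNCaP: cells seeded at 8 × 10^3/well in RPMI with 10% FBS and grown 48 h. Then exposed 48 h to 0.1 nM testosterone alone or combined with test agent at 0.125–1 μM. Vehicle control was 0.1% DMSO. Read-out was MTT (3 h, 37 °C) at OD 590 nm, as fold induction versus vehicle. Triplicate wells ×3 repeats.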
# LNCaP [5] = assay: Antiproliferative activity against androgen-sensitive human LNCaP cells assessed as inhibition of testosterone-induced cell growth at 1 uM incubated for 48 hrs by MTT assay relative to non-stimulation; format: functional; design: scale not given: the % may be the effect or the level left; method in brief: as §2
# LNCaP [6] = assay: Antiproliferative activity against androgen-sensitive human LNCaP cells assessed as inhibition of DHT-induced cell growth at 0.5 uM incubated for 48 hrs by MTT assay relative to non-stimulation; format: functional; design: scale not given: the % may be the effect or the level left; method in brief: as §3
# LNCaP [7] = assay: Antiproliferative activity against androgen-sensitive human LNCaP cells assessed as inhibition of DHT-induced cell growth at 1 uM incubated for 48 hrs by MTT assay relative to non-stimulation; format: functional; design: scale not given: the % may be the effect or the level left; method in brief: as §3
# LNCaP [8] = assay: Antiproliferative activity against androgen-sensitive human LNCaP cells assessed as inhibition of testosterone-induced cell growth at 0.25 uM incubated for 48 hrs by MTT assay; format: functional; design: scale not given: the % may be the effect or the level left; method in brief: as §4
# LNCaP [9] = assay: Antiproliferative activity against androgen-sensitive human LNCaP cells assessed as inhibition of testosterone-induced cell growth at 0.125 uM incubated for 48 hrs by MTT assay relative to non-stimulation; format: functional; design: scale not given: the % may be the effect or the level left; method in brief: as §4
# Cytochrome P450 3A4 [10] = target: T1, Cytochrome P450 3A4 (Homo sapiens, UniProt P08684); assay: Inhibition of human CYP3A4 assessed as dissociation constant; format: ADME
# Method in brief: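 Spectral titration of 2 μM codon-optimized full-length human CYP3A4 in 0.1 M phosphate pH 7.4 with 20% glycerol and 1 mM DTT, at ambient temperature. Ligand was added from DMSO in small aliquots, keeping final solvent below 2%. Absorbance difference spectra were recorded, and Kd was taken from hyperbolic or quadratic fits to the titration plots.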
# LNCaP [11] = assay: Antiproliferative activity against androgen-sensitive human LNCaP cells assessed as inhibition of DHT-induced cell growth at 0.125 uM incubated for 48 hrs by MTT assay; format: functional; design: scale not given: the % may be the effect or the level left; method in brief: as §3
# Cytochrome P450 3A4 [12] = target: T1, Cytochrome P450 3A4; assay: Inhibition of recombinant human CYP3A4 using BFC as substrate; format: ADME
# Method in brief: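 Codon-optimized full-length recombinant human CYP3A4 in a soluble reconstituted system. Activity measured was debenzylation of 7-benzyloxy-4-(trifluoromethyl)coumarin; IC50 values were determined.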
# T1 sequence (P08684 whole entry): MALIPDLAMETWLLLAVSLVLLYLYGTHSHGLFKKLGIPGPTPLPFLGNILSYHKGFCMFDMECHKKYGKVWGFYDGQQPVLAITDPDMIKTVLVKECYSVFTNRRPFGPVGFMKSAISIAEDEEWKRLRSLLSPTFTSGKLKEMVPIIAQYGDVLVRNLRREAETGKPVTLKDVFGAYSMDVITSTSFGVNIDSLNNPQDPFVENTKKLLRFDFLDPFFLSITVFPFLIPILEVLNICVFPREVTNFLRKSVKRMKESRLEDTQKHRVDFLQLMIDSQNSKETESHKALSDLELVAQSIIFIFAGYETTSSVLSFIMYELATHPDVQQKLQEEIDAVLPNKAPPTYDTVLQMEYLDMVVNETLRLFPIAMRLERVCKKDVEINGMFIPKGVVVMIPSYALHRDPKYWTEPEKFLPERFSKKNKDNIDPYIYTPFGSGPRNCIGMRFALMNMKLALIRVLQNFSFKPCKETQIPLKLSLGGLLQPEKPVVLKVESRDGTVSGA
smiles,measurement,setting,value
C[C@]12CC[C@H]3[C@@H](C([C@H]4C=CC[C@H]5C(=O)OC(=O)[C@@H]45)CC4=CC(=O)CC[C@@]43C)[C@@H]1CC[C@@H]2O (some centres not stated),IC50,PC-3,62.5 µM
same,IC50,LNCaP [1],131 µM
same,IC50,DU-145,86.5 µM
C=C/C=C/[C@@H]1CC2=CC(=O)CC[C@]2(C)[C@H]2CC[C@]3(C)C(=O)CC[C@H]3[C@H]12,IC50,PC-3,51.7 µM
same,IC50,LNCaP [1],33.5 µM
same,IC50,DU-145,21.3 µM
C[C@]12CC[C@H]3[C@@H]([C@H](/C=C/C=C/C=C/[C@@H]4CC5=CC(=O)CC[C@]5(C)[C@H]5CC[C@]6(C)[C@@H](O)CC[C@H]6[C@H]45)CC4=CC(=O)CC[C@@]43C)[C@@H]1CC[C@@H]2O,IC50,PC-3,13.6 µM
same,Activity,LNCaP [2],83%
same,Activity,LNCaP [3],76%
same,Activity,LNCaP [4],100%
same,Activity,LNCaP [5],98%
same,Activity,LNCaP [6],83%
same,IC50,LNCaP [1],12 µM
same,Activity,LNCaP [7],100%
same,Activity,LNCaP [8],86%
same,Activity,LNCaP [9],45%
same,Kd,Cytochrome P450 3A4 [10],5.5 µM
same,Activity,LNCaP [11],45%
same,IC50,DU-145,14.4 µM
same,IC50,Cytochrome P450 3A4 [12],1.2 µM
C[C@]12CC[C@H]3[C@@H]([C@H](C/C=C/C[C@@H]4CC5=CC(=O)CC[C@]5(C)[C@H]5CC[C@]6(C)[C@@H](O)CC[C@H]6[C@H]45)CC4=CC(=O)CC[C@@]43C)[C@@H]1CC[C@@H]2O,Kd,Cytochrome P450 3A4 [10],7.1 µM
same,IC50,Cytochrome P450 3A4 [12],6.5 µM
C[C@]12CC[C@H]3[C@@H]([C@H](C/C=C\C[C@@H]4CC5=CC(=O)CC[C@]5(C)[C@H]5CC[C@]6(C)[C@@H](O)CC[C@H]6[C@H]45)CC4=CC(=O)CC[C@@]43C)[C@@H]1CC[C@@H]2O,Kd,Cytochrome P450 3A4 [10],0.37 µM
same,IC50,Cytochrome P450 3A4 [12],0.8 µM
C[C@]12CC[C@H]3[C@@H]([C@H](/C=C/C=C/C=C/[C@@H]4CC5=CC(=O)CC[C@]5(C)[C@H]5CC[C@]6(C)[C@H](O)CC[C@H]6[C@H]45)CC4=CC(=O)CC[C@@]43C)[C@@H]1CC[C@H]2O,IC50,PC-3,44.5 µM
same,Activity,LNCaP [2],84%
same,Activity,LNCaP [3],54%
same,Activity,LNCaP [4],112%
same,Activity,LNCaP [5],84%
same,Activity,LNCaP [6],86%
same,IC50,LNCaP [1],37.1 µM
same,Activity,LNCaP [7],100%
same,Activity,LNCaP [8],100%
same,Activity,LNCaP [9],82%
same,Kd,Cytochrome P450 3A4 [10],1.6 µM
same,Activity,LNCaP [11],45%
same,IC50,DU-145,21.4 µM
same,IC50,Cytochrome P450 3A4 [12],22 µM
C=C/C=C/[C@@H]1CC2=CC(=O)CC[C@]2(C)[C@H]2CC[C@]3(C)[C@@H](O)CC[C@H]3[C@H]12,IC50,PC-3,34.1 µM
same,IC50,LNCaP [1],28.8 µM
same,IC50,DU-145,29 µM
C[C@]12CCC(=O)C=C1C[C@@H](/C=C/C=C/C=C/[C@@H]1CC3=CC(=O)CC[C@]3(C)[C@H]3CC[C@]4(C)C(=O)CC[C@H]4[C@H]13)[C@@H]1[C@@H]2CC[C@]2(C)C(=O)CC[C@@H]12,IC50,PC-3,29 µM
same,IC50,LNCaP [1],72.7 µM
same,Kd,Cytochrome P450 3A4 [10],1.4 µM
same,IC50,DU-145,53.6 µM
same,IC50,Cytochrome P450 3A4 [12],3.6 µM
C=C/C=C/[C@@H]1CC2=CC(=O)CC[C@]2(C)[C@H]2CC[C@]3(C)[C@H](O)CC[C@H]3[C@H]12,IC50,PC-3,31.5 µM
same,IC50,LNCaP [1],16.6 µM
same,IC50,DU-145,23.8 µM
CC(=O)O[C@]1(C(C)=O)CC[C@H]2[C@@H]3C=C(Cl)C4=CC(=O)[C@@H]5C[C@@H]5[C@]4(C)[C@H]3CC[C@@]21C [CYPROTERONE ACETATE],IC50,PC-3,56.9 µM
same,IC50,LNCaP [1],59.6 µM
same,IC50,DU-145,50.7 µM
